Data reported in ChEMBL document CHEMBL4689842, “EUbOPEN Chemogenomics Library wave 1” (2021).

System: HEK-293T
Assay: Multiplex assay against HEK293T;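 on Population Tubulin-Different-Phenotype (%): share of the cells with healthy nuclei that show this phenotype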
Type: toxicity, cell-based
Settings: human
Method in brief: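 Live cells were stained at seeding with Hoechst33342, BioTracker Green Microtubule Cytoskeleton Dye, MitoTracker Red and Annexin V Alexa Fluor 680, then imaged on a CQ1 microscope at 37°C and 5% CO2 after compound addition. CellPathfinder machine-learning gating split cells into Hoechst high-intensity objects or normal cells. Normal cells were split into healthy, pyknosed or fragmented nuclei, and pyknosed cells into mitotic or apoptotic. Tubulin, mitochondrial-mass and membrane-permeability phenotypes are per cents of healthy-nucleus cells.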

[1] = 12 h, 1 µM, compound concentration 1 uM, replicate 1
[2] = 12 h, 1 µM, compound concentration 1 uM, replicate 2
[3] = 12 h, 10 µM, compound concentration 10 uM, replicate 1
[4] = 12 h, 10 µM, compound concentration 10 uM, replicate 2
[5] = 24 h, 1 µM, compound concentration 1 uM, replicate 1
[6] = 24 h, 1 µM, compound concentration 1 uM, replicate 2
[7] = 24 h, 10 µM, compound concentration 10 uM, replicate 1
[8] = 24 h, 10 µM, compound concentration 10 uM, replicate 2
[9] = 48 h, 1 µM, compound concentration 1 uM, replicate 1
[10] = 48 h, 1 µM, compound concentration 1 uM, replicate 2
[11] = 48 h, 10 µM, compound concentration 10 uM, replicate 1
[12] = 48 h, 10 µM, compound concentration 10 uM, replicate 2

CN1CCN(c2ccc(OC(F)(F)F)c(Nc3ncc4c(n3)-c3c(c(C(N)=O)nn3CCO)CC4)c2)CC1 [ONVANSERTIB]
Population Apoptotic (%) [1]: 68% | Population Fragmented Nuclei (%) [1]: 13% | Population Healthy Nuclei (%) [1]: 36% | Population Hoechst High Intensity Objects (%) [1]: 16% | Population Membrane Permeable-Phenotype (%) [1]: 6% | Population Mitochondria Different-Phenotype (%) [1]: 83% | Population Mitotic Cells (%) [1]: 31% | Population Normal (%) [1]: 83% | Population Pyknosed Nuclei (%) [1]: 50% | Population Tubulin-Different-Phenotype (%) [1]: 39% | Total Cell Count [1]: 216 | Population Apoptotic (%) [2]: 21% | Population Fragmented Nuclei (%) [2]: 11% | Population Healthy Nuclei (%) [2]: 23% | Population Hoechst High Intensity Objects (%) [2]: 5% | Population Membrane Permeable-Phenotype (%) [2]: 0% | Population Mitochondria Different-Phenotype (%) [2]: 32% | Population Mitotic Cells (%) [2]: 78% | Population Normal (%) [2]: 94% | Population Pyknosed Nuclei (%) [2]: 65% | Population Tubulin-Different-Phenotype (%) [2]: 24% | Total Cell Count [2]: 113 | Population Apoptotic (%) [3]: 67% | Population Fragmented Nuclei (%) [3]: 8% | Population Healthy Nuclei (%) [3]: 41% | Population Hoechst High Intensity Objects (%) [3]: 12% | Population Mitochondria Different-Phenotype (%) [3]: 98% | Population Mitotic Cells (%) [3]: 32% | Population Normal (%) [3]: 87% | Population Pyknosed Nuclei (%) [3]: 49% | Population Tubulin-Different-Phenotype (%) [3]: 96% | Total Cell Count [3]: 269 | Population Apoptotic (%) [4]: 31% | Population Fragmented Nuclei (%) [4]: 5% | Population Healthy Nuclei (%) [4]: 30% | Population Hoechst High Intensity Objects (%) [4]: 2% | Population Membrane Permeable-Phenotype (%) [4]: 1% | Population Mitochondria Different-Phenotype (%) [4]: 82% | Population Mitotic Cells (%) [4]: 68% | Population Normal (%) [4]: 97% | Population Pyknosed Nuclei (%) [4]: 64% | Population Tubulin-Different-Phenotype (%) [4]: 81% | Total Cell Count [4]: 234 | Population Apoptotic (%) [5]: 60% | Population Fragmented Nuclei (%) [5]: 16% | Population Healthy Nuclei (%) [5]: 23% | Population Hoechst High Intensity Objects (%) [5]: 14% | Population Membrane Permeable-Phenotype (%) [5]: 9% | Population Mitochondria Different-Phenotype (%) [5]: 83% | Population Mitotic Cells (%) [5]: 39% | Population Normal (%) [5]: 85% | Population Pyknosed Nuclei (%) [5]: 60% | Population Tubulin-Different-Phenotype (%) [5]: 67% | Total Cell Count [5]: 211 | Population Apoptotic (%) [6]: 15% | Population Fragmented Nuclei (%) [6]: 11% | Population Healthy Nuclei (%) [6]: 26% | Population Hoechst High Intensity Objects (%) [6]: 9% | Population Membrane Permeable-Phenotype (%) [6]: 0% | Population Mitochondria Different-Phenotype (%) [6]: 68% | Population Mitotic Cells (%) [6]: 84% | Population Normal (%) [6]: 90% | Population Pyknosed Nuclei (%) [6]: 62% | Population Tubulin-Different-Phenotype (%) [6]: 62% | Total Cell Count [6]: 122 | Population Apoptotic (%) [7]: 55% | Population Fragmented Nuclei (%) [7]: 7% | Population Healthy Nuclei (%) [7]: 41% | Population Hoechst High Intensity Objects (%) [7]: 15% | Population Membrane Permeable-Phenotype (%) [7]: 2% | Population Mitochondria Different-Phenotype (%) [7]: 95% | Population Mitotic Cells (%) [7]: 44% | Population Normal (%) [7]: 84% | Population Pyknosed Nuclei (%) [7]: 50% | Population Tubulin-Different-Phenotype (%) [7]: 90% | Total Cell Count [7]: 303 | Population Apoptotic (%) [8]: 42% | Population Fragmented Nuclei (%) [8]: 5% | Population Healthy Nuclei (%) [8]: 39% | Population Hoechst High Intensity Objects (%) [8]: 4% | Population Membrane Permeable-Phenotype (%) [8]: 4% | Population Mitochondria Different-Phenotype (%) [8]: 83% | Population Mitotic Cells (%) [8]: 57% | Population Normal (%) [8]: 95% | Population Pyknosed Nuclei (%) [8]: 54% | Population Tubulin-Different-Phenotype (%) [8]: 83% | Total Cell Count [8]: 256 | Population Apoptotic (%) [9]: 57% | Population Fragmented Nuclei (%) [9]: 20% | Population Healthy Nuclei (%) [9]: 18% | Population Hoechst High Intensity Objects (%) [9]: 20% | Population Membrane Permeable-Phenotype (%) [9]: 0% | Population Mitochondria Different-Phenotype (%) [9]: 59% | Population Mitotic Cells (%) [9]: 42% | Population Normal (%) [9]: 79% | Population Pyknosed Nuclei (%) [9]: 60% | Population Tubulin-Different-Phenotype (%) [9]: 43% | Total Cell Count [9]: 213 | Population Apoptotic (%) [10]: 36% | Population Fragmented Nuclei (%) [10]: 12% | Population Healthy Nuclei (%) [10]: 45% | Population Hoechst High Intensity Objects (%) [10]: 8% | Population Membrane Permeable-Phenotype (%) [10]: 6% | Population Mitochondria Different-Phenotype (%) [10]: 30% | Population Mitotic Cells (%) [10]: 63% | Population Normal (%) [10]: 91% | Population Pyknosed Nuclei (%) [10]: 42% | Population Tubulin-Different-Phenotype (%) [10]: 59% | Total Cell Count [10]: 118 | Population Apoptotic (%) [11]: 64% | Population Fragmented Nuclei (%) [11]: 14% | Population Healthy Nuclei (%) [11]: 29% | Population Hoechst High Intensity Objects (%) [11]: 14% | Population Membrane Permeable-Phenotype (%) [11]: 2% | Population Mitochondria Different-Phenotype (%) [11]: 95% | Population Mitotic Cells (%) [11]: 35% | Population Normal (%) [11]: 85% | Population Pyknosed Nuclei (%) [11]: 55% | Population Tubulin-Different-Phenotype (%) [11]: 89% | Total Cell Count [11]: 267 | Population Apoptotic (%) [12]: 51% | Population Fragmented Nuclei (%) [12]: 6% | Population Healthy Nuclei (%) [12]: 42% | Population Hoechst High Intensity Objects (%) [12]: 6% | Population Mitochondria Different-Phenotype (%) [12]: 78% | Population Mitotic Cells (%) [12]: 48% | Population Normal (%) [12]: 93% | Population Pyknosed Nuclei (%) [12]: 51% | Population Tubulin-Different-Phenotype (%) [12]: 84% | Total Cell Count [12]: 246
